From PubChem BioAssay
Apaf-1 inh – blocks human Apaf-1 apoptosome activity; inhibition, % at 20 µM; AID 489030; hit rate 0.71% among 330,000; reconstituted apoptosome caspase-3 activity, DEVD-Rh110 fluorescence; active = inhibition of at least 40% at 20 µM
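System: reconstituted apoptosome with Apaf-1, cytochrome c, caspase-9, procaspase-3, dATP; Signal: Rh110 fluorescence intensity; Schedule: 30 min compound preincubation, 50 min activation, room temperature; Reagent: cytochrome c trigger plus (Z-DEVD)2-Rh110 caspase-3 substrate.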
GSTO1 inh – GSTO1 inhibition, counter-screen for RBBP9 inhibitors | P78417 | recombinant GSTO1, activity-based probe fluorescence polarization | inhibition, % at 5.96 µM | hit rate 1.1% among 300,000 | AID 1974;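 active = inhibition above the campaign mean inhibition plus 3 SD, cut at about 35% in these data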
HKDC1 inh – blocks human hexokinase HKDC1 activity | Q2TB90 | recombinant HKDC1, G6PDH/diaphorase resazurin coupled fluorescence | inhibition, % at 20 µM | hit rate 0.16% among 340,000;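 active = inhibition above about 35% when tested at 20 µM, limit read from the data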
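System: Recombinant HKDC1 hexokinase | Amount: HKDC1 at 5 µg/mL | Reagent: Glucose with 1 mM ATP | Doses: Single 20 µM dose | Incubation: Reaction time 90 min, room temperature, protected from light | Signal: Coupled resazurin fluorescence, excitation 525 nm, emission 613 nm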
SUMO HTRF inh – blocks human SUMOylation mediated by UBC9; AID 2006; hit rate 0.36% among 290,000; HTRF SUMOylation assay, SAE1/SAE2 + UBC9, in vitro; P63279; inhibition, % at 35 µM; in the data active = inhibition above about 50%, passing the limit was not always enough
Redox H2O2 prof – compounds producing H2O2 with reducing agent – biochemical, NIH compound library profiling, artefact control for MLSCN library redox annotation, primary screen. DTT-dependent redox cycling H2O2, phenol red/HRP absorbance; 100% = 100 µM peroxide control, 0% = buffer. activation, % at 10 µM. hit rate 0.03% among 200,000. AID 878;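 active = activation of at least 50% relative to the plate's high and low controls in the primary single-dose screen; inactive = activation below 50%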;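 also: compound incubated with DTT at 0.8 mM final as the reducing agent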
GSTO1 inh conf – GSTO1 (human) inhibition, confirmation | AID 2176 | recombinant GSTO1, probe fluorescence polarization | shares compounds with GSTO1 inh | inhibition, % at 5.96 µM | hit rate 54% among 2,400;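 active = inhibition above the primary screen's cutoff, its mean inhibition plus 3 SD, cut at about 35% in these data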;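 also: loss of polarization as inhibitors block binding of rhodamine sulfonate ester activity probe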
GSTO1 ABPP inh – GSTO1 (human) inhibition by gel ABPP | shares compounds with GSTO1 inh | recombinant GSTO1, gel ABPP SE-Rh probe fluorescence | inhibition, % at 1 µM | hit rate 30% among 130;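 active = inhibition of the enzyme GSTO1 above about 75%, limit read from the data; inactive = inhibition below that limit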
Numbers stand for hits; n = inactive; x = no result shown. This is a sample that favours compounds with a hit; in the whole collection about 1.4% have one here.

SMILES | Apaf-1 inh | GSTO1 inh | HKDC1 inh | SUMO HTRF inh | Redox H2O2 prof | GSTO1 inh conf | others
Cc1ccc(SC/C(O)=C(\C#N)c2nc3ccccc3s2)cc1 | n | 49 | n | n | n | 48
O=C(OCC(=O)N1CCN(c2ccccc2)CC1)C1=COCCO1 | n | 67 | n | n | n | n
O=C1C(Cl)=C(NCCCO)C(=O)c2ccccc21 | 45 | 62 | n | n | n | n
Cc1ccc(NC(=O)CSCC(=O)N(C)Cc2ccc(Cl)c(Cl)c2)cc1 | n | x | n | x | x | x
N/C(=N/OC(=O)c1ccccc1Cl)c1ncc([N+](=O)[O-])s1 | n | 47 | n | n | x | n
C#CCN1C(=O)S/C(=C/C=C/c2ccc(N(C)C)cc2)C1=O | x | n | n | n | n | x
C/C(=C\C(=O)c1ccccc1)Nc1ccc(O)cc1 | n | 78 | n | n | n | n
COC(=O)C1Cc2c([nH]c3ccccc23)C2(CCN(Cc3ccccc3)CC2)N1 (configuration not stated) | n | 62 | n | n | x | n
Cc1cc(N2CCN(c3ccc(C(F)(F)F)cc3[N+](=O)[O-])CC2)c2ccccc2n1 | n | n | n | n | x | x
CC(C)C1=CC2=CCC3C(C)(C(=O)O)CCCC3(C)C2CC1 (configuration not stated) (tested in a mixture with another compound) | n | 39 | x | n | x | n
CN(c1ccccc1)S(=O)(=O)c1ccc(C(=O)NCc2ccccc2CN2CCCC2)cc1 | n | x | n | x | x | x
COc1ccc(C2C(C#N)=C(N)Oc3n[nH]c(-c4ccccn4)c32)c(OC)c1OC (configuration not stated) | n | 43 | n | n | n | n
COc1ccc(S(=O)(=O)n2oc(=O)cc2-c2ccccc2)cc1OC | n | 40 | n | n | n | n
O=C1C=C(Nc2cccc3cccnc23)c2ccccc2C1=O | 47 | 77 | n | n | x | 58
COc1ccc(NC(=O)c2cccnc2)cc1 | n | n | n | n | x | x
O=C1NC(=O)C(c2ccccc2[N+](=O)[O-])=C1Nc1ccc(O)c(Cl)c1 | n | 64 | n | n | x | 49
Cc1ccc(N/N=C2\CC(=O)c3ccccc32)cc1Cl | 76 | 48 | x | n | n | n
COc1ccc(NC(=O)Cn2nc(C(=O)O)c3ccccc3c2=O)cc1Cl | n | n | n | n | x | x
CC(C)(C)OC(=O)[C@H](CCCCN)NC(=O)c1nc[nH]c1C(=O)N[C@@H](CCCCN)C(=O)OC(C)(C)C | n | x | n | x | x | x
COC(CN(C(=O)CCl)C(C(=O)NC1CCCCC1)c1ccc(Cl)cc1)OC (configuration not stated) | n | 73 | n | n | n | 98 | GSTO1 ABPP inh=n
CC(C)N1CCc2c(sc(NC(=O)c3nc4ccccc4s3)c2C(N)=O)C1 | n | n | n | n | n | x
Cc1ccccc1CNC(=O)CCNS(=O)(=O)c1ccc(OC(F)(F)F)cc1 | n | x | n | x | x | x
COc1ccc(C(=O)COC(=O)CCCC(=O)NC2CCCCC2)cc1 | n | n | n | n | x | x
O=C(O)c1cc(NN=C2c3ccccc3-c3ccccc32)ccc1Cl | n | n | n | n | x | x
CCCCC1=CC2=CC(=O)C(C)(OC(=O)c3cccs3)C(=O)C2=CO1 (configuration not stated) | n | n | n | x | x | x
SMILES | Apaf-1 inh | GSTO1 inh | HKDC1 inh | SUMO HTRF inh | Redox H2O2 prof | GSTO1 inh conf | others
C1=CC2=NC34CCCCC3CC3=C(CCCC3)N4C2=CC1=NC1CCCCC1 (configuration not stated) | n | 76 | n | x | x | n
O=C(NCC(c1ccco1)N1CCc2ccccc2C1)c1cccc(F)c1 (configuration not stated) | n | n | n | x | x | x
N#CCSc1nnc(-c2sc3ccccc3c2Cl)o1 | n | 40 | n | n | n | n
CCN(CC)S(=O)(=O)c1ccc(NS(=O)(=O)c2ccc(O)c([N+](=O)[O-])c2)cc1 | n | n | n | n | n | x
Cc1cc(=O)n2nc(N3CCCC(C(=O)NCc4cccc(Br)c4)C3)sc2n1 (configuration not stated) | n | n | n | n | x | x
COc1ccc(C(C(=O)NC2CCCCC2)N(C(=O)CCl)c2ccc(Cl)cc2)cc1 (configuration not stated) | n | 97 | n | n | n | 89 | GSTO1 ABPP inh=91
O=C(CN1CCCC1)N/N=C/c1c(O)ccc2ccccc12 | n | 38 | n | n | x | n
CCCCC1=CC2=CC(=O)C(C)(OC(=O)CCC(=O)OC)C(=O)C2=CO1 (configuration not stated) | n | n | x | x | x | x
O=C1c2ccccc2C(=O)C12OC2c1cccc2ccccc12 (configuration not stated) | 94 | 75 | n | 96 | n | 71
COc1cc(OC)cc(-c2nc(-c3ccccc3OC)no2)c1 | n | 53 | n | n | n | n
CC1(C(=O)NC2CCCCC2)CCC(=O)N1Cc1cccnc1 (configuration not stated) | n | 52 | n | n | n | n
Cc1ccccc1Nc1cc2ccccc2c(=O)[nH]1 | 96 | 74 | n | x | n | 45
O=C(NN1CCOCC1)c1ccc(F)cc1 | n | n | n | n | x | x
CC1(C)CC(=O)C(C=Nc2ccc(O)cc2)=C(O)C1 | n | 38 | n | n | n | n
CC[C@H](C)/C=C/C1=CC2=C(Cl)C(=O)[C@@]3(C)OC(=O)C(C(=O)[C@H](C)[C@@H](C)O)=C3C2=CO1 | n | 47 | n | x | x | n
CCCN1C(=S)c2ccccc2C1c1ccccc1 (configuration not stated) | n | 60 | n | n | x | n
Cc1ccc(C(=O)Nc2nnc(CC(=O)N/N=C/c3ccc(O)c(O)c3)s2)cc1 | n | 38 | n | x | x | n
Oc1ccccc1-c1nc2c3ccccc3c3ccccc3c2[nH]1 | x | n | n | n | x | x
O=C1C(=O)c2ccccc2C(O)=C1CCCCl | 83 | 68 | n | n | x | 73
COc1ccccc1CCNC(=O)c1cccc(S(=O)(=O)NCc2ccccc2)c1 | n | n | n | x | x | x
Cc1ccc[n+](-c2nc([O-])sc2C=O)c1 | n | n | n | n | n | x
CCOc1ccc(N(C)C(=O)CCc2nnc3ccc(N4CCCCC4)nn23)cc1 | n | n | n | n | x | x
Cc1cc(C)nc(NN2C(=O)C=CC2=O)n1 | n | n | n | n | x | x
C#CC(=O)N(c1cccc(OC)c1)C(C(=O)NC1CCCC1)c1cccs1 (configuration not stated) | n | 76 | n | n | n | 76
O=C(O)c1ccccc1Nc1cc(Cl)c2nonc2c1[N+](=O)[O-] | n | n | n | n | x | x
CCN1CCN(c2nc3ccccc3nc2C(C#N)S(=O)(=O)c2ccc(C)cc2)CC1 (configuration not stated) | n | n | n | n | n | x
O=c1[nH]nc(CNc2ccc(C(F)(F)F)cc2)c2ccccc12 | n | n | n | n | n | x
O=C(OCC(=O)c1c[nH]c2ccccc12)c1ccc([N+](=O)[O-])s1 | n | 46 | n | n | n | n
COc1ccc(/C(C)=N/NC(=O)c2ccc(CSc3nncn3C)cc2)cc1 | n | n | n | n | n | x
